# High-throughput results (PubChem BioAssay)
# An excerpt weighted towards active compounds, which were near 1.1% of everything screened.
# FXIIa inh: factor XIIa (human) inhibition | purified FXIIa, Boc-QGR-AMC fluorogenic substrate, 2 h | inhibition, % at 5 µM | 220,000 compounds, 0.3% hits | AID 800; in the data active means inhibition above about 40%;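 further: 0% = enzyme with no compound and 100% = blank without enzyme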
# Target sequence (P00748 20-372 limits assumed): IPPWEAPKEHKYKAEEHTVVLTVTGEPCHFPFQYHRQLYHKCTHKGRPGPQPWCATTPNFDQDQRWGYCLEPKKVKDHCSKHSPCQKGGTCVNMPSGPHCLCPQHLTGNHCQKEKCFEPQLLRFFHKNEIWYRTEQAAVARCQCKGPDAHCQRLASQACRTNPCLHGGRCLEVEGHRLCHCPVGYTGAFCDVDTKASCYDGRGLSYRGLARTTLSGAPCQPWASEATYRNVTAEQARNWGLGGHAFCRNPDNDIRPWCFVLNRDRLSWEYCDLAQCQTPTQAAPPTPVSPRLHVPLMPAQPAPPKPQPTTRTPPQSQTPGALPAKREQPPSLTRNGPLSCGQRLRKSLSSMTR
# Target sequence (P00748 373-615 limits assumed): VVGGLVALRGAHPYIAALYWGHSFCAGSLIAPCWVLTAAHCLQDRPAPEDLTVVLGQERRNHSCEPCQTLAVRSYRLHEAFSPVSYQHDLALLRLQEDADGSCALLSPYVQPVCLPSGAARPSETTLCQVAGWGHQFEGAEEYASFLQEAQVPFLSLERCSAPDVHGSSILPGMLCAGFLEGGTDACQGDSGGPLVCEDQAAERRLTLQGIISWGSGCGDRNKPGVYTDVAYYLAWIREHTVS
# Furin inh: blocks human furin protease activity. P09958. purified furin, fluorogenic substrate cleavage. inhibition, % at 20 µM or 30 µM. 220,000 compounds, 0.061% hits; in the data active means inhibition above about 25%
# FXIa inh: blocks human coagulation factor XIa protease activity. purified FXIa, Boc-Glu-Ala-Arg-AMC fluorogenic substrate. inhibition, % at 5 µM. 220,000 compounds, 0.14% hits. AID 798;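 active means inhibition of at least 40%; inactive means inhibition below 40%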;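 further: fluorescence of freed AMC excited at 355 nm; 0% = enzyme without compound and 100% = no enzyme blank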
# thrombin 1536: thrombin (human) inhibition; P00734; alpha-thrombin, Boc-VPR-AMC fluorogenic substrate cleavage; inhibition, % at 5 µM; 220,000 compounds, 0.26% hits; AID 1046;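 active means inhibition at or above 40%; inactive means inhibition below 40%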;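 further: 0% = enzyme with no compound and 100% = wells without enzyme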
#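 System – human alpha-thrombin protein · Reagent – Boc-VPR-AMC substrate, 15 µM final · Compound – 5 µM single dose in 0.2% DMSO · Schedule – reaction at room temperature · Technique – AMC fluorescence at 355 nm excitation and 460 nm emission · Read-out basis – % inhibition relative to enzyme controls and enzyme-free blanks · Control set – no-compound enzyme wells and no-enzyme blanks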
# hK5 inh: inhibitors of human kallikrein 5; Q9Y337; AID 873; 210,000 compounds, 0.59% hits; inhibition, % at 5 µM; recombinant hK5, fluorogenic AMC substrate cleavage;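 active means inhibition of 40% or more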;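 further: 0% = enzyme controls without compound and 100% = no-enzyme blanks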
# * hit, by the source's call; . = not tested or not shown.
SMILES,FXIIa inh,Furin inh,FXIa inh,thrombin 1536,hK5 inh
CCOC(=O)c1sc(=S)n(C)c1NC(=O)c1ccccc1C,5.0,-18.1,4.1,-6.7,-5.5
NC(=O)Cn1nnc(-c2ccc(C(F)(F)F)cc2)n1,7.8,26.2*,5.5,-5.1,6.4
CCN(CC)C(=O)C1=C(C)NC(=S)NC1c1ccc(C)s1 (stereo not given),11.5,-3.2,15.1,.,14.9
Oc1cccc(NC(=S)N=Nc2c(O)[nH]c3ccccc23)c1,24.0,14.3,21.3,15.7,78.4*
CCCC(C)NC(=O)Cc1ccccc1 (stereo not given),45.2*,-4.5,4.3,3.7,7.9
COC(=O)CSc1nnc(-c2sc3cc(OC)ccc3c2Cl)n1C,47.8*,-19.3,22.7,-0.5,3.1
COc1cc(C(=O)NCCOc2cccc3cccnc23)cc(OC)c1OC,3.2,-5.6,-0.8,1.0,0.8
COc1ccc(Nc2nc(OC)nc(N3CCOCC3)n2)cc1,3.8,-1.2,-4.7,-3.3,-0.8
N#CCc1ccc(NS(=O)(=O)c2ccc(C3CCCCC3)cc2)cc1,2.2,-11.1,-3.8,-7.1,-9.7
O=C(NCc1ccccc1)NC(=O)c1ccccc1,6.9,-21.8,1.2,2.1,-6.2
CCOC(=O)c1ccc(NC(=O)CCSCCc2ccccn2)cc1,3.5,-28.5,-5.0,3.6,-2.4
CSc1nc(Sc2ccc(Cl)cc2)c2ccccc2n1,14.5,-21.5,10.6,20.3,61.7*
CCOc1ccc(C(=O)n2cnnc2N)cc1,37.8,-14.1,6.6,-3.2,41.4*
CCC(C)(C(=O)NC1CCCCC1)N(Cc1cccs1)C(=O)Cc1cccs1 (stereo not given),-17.5,-22.1,-10.3,-8.0,-14.4
CCOC(=O)c1cn(CC2CC2)c2cc(F)c(F)cc2c1=O,2.4,-19.4,-3.6,-2.5,-1.0
COc1ccc(N(C(=O)c2ccco2)S(=O)(=O)c2cccc([N+](=O)[O-])c2)cc1,21.9,-26.1,19.5,57.5*,-4.8
CCc1c(C(=O)NNC(=S)NCCc2ccccc2)csc1C,8.8,-10.7,1.5,-2.9,-40.3
COc1cc(/C=N/n2cnnc2)ccc1OC(=O)c1cccnc1,42.3*,-14.9,19.1,-5.3,-2.1
COc1cccc(C(=O)Nc2nc(SCc3ccc(Cl)cc3)n[nH]2)c1,34.5,-20.3,8.4,51.3*,29.4
Cc1cc(NC(=O)COC(=O)c2cccc(O)c2)no1,2.5,-23.2,-1.0,-1.6,-1.7
CCOc1ccc(OCC)c(NC(=O)C2CCCN(S(=O)(=O)c3c(C)n[nH]c3C)C2)c1 (stereo not given),10.7,-37.0,3.5,1.0,-0.6
NC(=O)c1c(NC(=O)C2CCCO2)sc2c1CCC2 (stereo not given),50.4*,-18.7,23.4,-0.8,5.6
COC(=O)c1c(SCC(=O)Nc2ccc(C)cc2)nc(=O)[nH]c1C,25.8,0.9,28.7,33.6,73.8*
CC(C(=O)O)N1C(=O)/C(=C/C=C/c2ccco2)SC1=S (stereo not given),-5.1,5.0,-0.4,14.9,59.4*
CC(C)=CCC/C(C)=C/CC/C(C)=N/O,40.2*,-16.1,15.1,23.7,29.5
SMILES,FXIIa inh,Furin inh,FXIa inh,thrombin 1536,hK5 inh
CC(=O)Nc1ccc(S(=O)(=O)NCCNc2ccccc2[N+](=O)[O-])cc1,98.8*,-14.8,5.0,-0.3,1.2
O=C(CCn1nnc2ccccc21)N1CCC(O)(c2cccc(F)c2)CC1,2.0,-17.6,-5.4,-3.7,9.0
CSc1n[nH]c(NCc2ccc(Cl)cc2)n1,11.8,-13.6,2.0,-2.9,-4.9
CCC(=O)OCCn1c(=O)c2cc3c(=O)n(CCOC(=O)CC)c(=O)c3cc2c1=O,54.1*,-14.4,19.6,3.5,-2.4
CC1(C)CC(=O)c2cnc(NC(=O)CCc3ccccc3)nc2C1,26.1,-16.5,12.4,14.3,85.9*
CNC(=O)Nc1ccc(C2SCCS2)cc1,6.8,-26.2,-11.1,-2.5,-6.1
CCCOc1ccc(Br)cc1/C=N/O,-14.5,-14.2,-3.0,-2.3,2.8
O=C1N/C(=N/O)S/C1=C/c1cccc([N+](=O)[O-])c1,29.0,-4.9,35.5,8.5,24.7
CCn1c(C(C)NC(C)=O)nc2ccccc21 (stereo not given),3.2,-10.7,5.5,21.5,56.6*
CC(C)Nc1nc(NC(C)C)nc(N(C#N)C(C)C(=O)N(C)C)n1 (stereo not given),10.7,-5.3,3.8,0.8,-6.0
Cc1cc2ncn(C(=O)c3ccc4c(c3)OCO4)c2cc1C,-7.6,-23.3,17.8,41.2*,6.0
Cc1cccc(C(=O)Nc2sc(C)c(-c3ccccc3)c2C#N)c1,6.3,-14.7,10.3,53.3*,55.5*
COc1ccc(C2C3C(=O)N(Cc4ccccc4)C(=O)C3ON2c2ccccc2)c(OC)c1OC (stereo not given),13.4,-11.0,7.4,19.4,52.3*
CN(CC(=O)Nc1ccc(C#N)cc1)Cc1ccc(Cl)cc1Cl,23.4,-7.1,-1.7,25.0,52.4*
O=C(NCc1ccccc1)C1(c2cccc(F)c2)CCCC1,.,-15.0,-5.3,-11.8,-0.9
O=C1OC(Nc2ccc(F)c([N+](=O)[O-])c2)c2ccccc21 (stereo not given),25.9,-4.3,43.9*,50.3*,26.2
CCCc1nc2n[nH]c(N)c2c2c1CCC2,55.0*,-11.4,35.1,3.3,-4.2
O=C(Cc1cccs1)Nc1nnc(CCc2ccccc2)s1,15.5,19.1,40.7*,54.4*,42.8*
Cc1ccc(NC(=O)CSc2nnc(-c3ccc(S(=O)(=O)N4CCOCC4)cc3)n2C)cc1,-5.5,-21.8,-5.1,-8.1,2.0
Cc1ccccc1Cn1cc(NC(=O)CSc2nc3c(c(C(F)(F)F)n2)CCc2ccccc2-3)cn1,12.8,-14.8,-1.0,-1.3,14.0
O=C(CSc1nc2ccccc2n1Cc1ccccc1Cl)N/N=C/c1ccccc1C(=O)O,29.7,-7.0,27.8,22.7,47.1*
C=CCNc1nc2c3ccccc3n(C(C)=O)c2s1,1.0,-10.2,12.9,16.4,6.4
COc1nc(NCCN2CCOCC2)nc(Nc2ccccc2)n1,22.2,-25.5,3.9,13.5,68.7*
O=C(CSC1CC(=O)N(CCc2ccccc2)C1=O)Nc1ccc(Br)cc1 (stereo not given),16.7,-21.4,-1.8,5.2,42.4*
CSc1nc(=S)c2[nH]c(=S)[nH]c2[nH]1,7.2,-21.3,6.9,-2.3,-38.0
Cc1ccc(O)c(CO)n1,8.8,-16.2,3.5,-3.3,0.2
COc1cc(Cl)c(C)cc1NC(=O)CSc1ccc(C)cc1,9.7,-18.3,2.2,3.3,-3.4
